Bioassay records (PubChem)
Myeloid diff 2 – compounds promoting myeloid differentiation; ER-HoxA9 myeloid progenitors, lysozyme-GFP differentiation, flow cytometry; 1% of 360,000 active; calls only at 10 µM;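 active means normalized GFP-positive differentiation at or above the plate's own cutoff, the solvent-only control mean plus 3 SD; inconclusive means no clear call, values can overlap the other calls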;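 further: cells exposed to compound for four days before flow analysis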
SENP1 FRET inh – SENP1 (human) catalytic domain inhibition. AID 624204. 0.21% of 360,000 active. inhibition, % at 10 µM. recombinant SENP1 catalytic domain, CyPet-SUMO1-YPet FRET cleavage;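 active means inhibition at least 30% at 10 µM, raw YFP signal under a set limit, fluorescence ratio 0.5 to 1.5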;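 further: 0% = enzyme with DMSO and 100% = no enzyme wells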
Target sequence (Q9P0U3 419-644 limits assumed): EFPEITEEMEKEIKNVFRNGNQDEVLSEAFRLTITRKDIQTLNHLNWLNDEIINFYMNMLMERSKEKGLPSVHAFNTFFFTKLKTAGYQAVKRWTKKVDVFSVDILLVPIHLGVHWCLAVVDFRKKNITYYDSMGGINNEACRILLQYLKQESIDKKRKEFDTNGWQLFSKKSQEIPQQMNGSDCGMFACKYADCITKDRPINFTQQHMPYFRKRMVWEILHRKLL
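Material – human SENP1 catalytic domain · Input – SENP1 enzyme, 20 pM final · Compound dosing – single concentration of 10 µM compound, 0.5% DMSO final · Timing – enzyme reaction for 50 min at room temperature, dark · Measured by – FRET fluorescence in CFP and YFP emission channels · Control set – no-enzyme wells low, DMSO-plus-enzyme wells high control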
Granule exo inh – lytic granule exocytosis inhibition. TALL-104 LAMP-1 surface exposure, flow cytometry; cells stimulated with thapsigargin and PMA. AID 651702. 0.66% of 360,000 active. inhibition, % at 10 µM;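 active means inhibition above about 55%, limit read from the data; inconclusive means no clear call, values can overlap the other calls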
HNF4A DNA FP – change in binding of human HNF4 alpha to DNA; P41235; HNF4a-FITC DNA binding, fluorescence polarization, 1 h; activity change, % at 10 µM; 0.3% of 360,000 active; AID 1224865; in the data active means activity change above about 30%, passing the limit was not always enough
H9c2 protect – protects H9c2 cardiomyocytes from peroxide injury; H2O2 injury protection, ATPLite, 2 h; protection from H2O2 cell death, % at 20 µM; 0.63% of 360,000 active; AID 588492;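 active means compounds giving at least 50% protection of heart cells from peroxide-induced death in the single-dose screen, raw or plate-pattern-corrected value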;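 further: 0% = DMSO wells with peroxide and 100% = DMSO wells without peroxide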
Pemphigus Ab inh – human desmoglein-3 autoantibody binding inhibition. P32926. DSG3-coupled beads, scFv-anti-DSG3-GFP binding, flow cytometry; hits give low values. binding (percent of control), % at 10 µM. 0.48% of 310,000 active;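 active means binding more than 3 SD below its plate's average and above zero; inconclusive means below that plate limit but binding exactly zero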;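 further: hits lower antibody fragment binding to DSG3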
Active calls of the source: *; i = inactive; ? = inconclusive; . = no result shown; + = active, no number. The list is not random: actives were taken first. Their share in the collection is about 3%.

SMILES	Myeloid diff 2	SENP1 FRET inh	Granule exo inh	HNF4A DNA FP	H9c2 protect	Pemphigus Ab inh
COc1cc(/C=N/Nc2nncn2/N=C/c2ccc(O)c(OC)c2)ccc1O	i	-3.3	2.5	2.5	-20.4	102.6
CC1(C)Cc2c(sc(NC(=O)C(=O)N3CCCCC3)c2C(N)=O)CO1	i	0.9	-0.6	-1.4	3.7	101.7
COc1cccc(-c2cnc3c(NC(C)=O)cc(-c4cccc(NS(C)(=O)=O)c4)cn23)c1	i	-0.9	7.3	2.8	63.3*	.
COc1ccc(/C=C/C(=O)NC(=S)NNC(=O)c2cnccn2)cc1	.	-0.6	1.7	4.5	40.9	.
Cc1cc(C)nc(-n2nc(C)cc2NC(=O)CN2CCc3ccccc3C2)n1	+	-8.7	1.3	0.5	23.9	97.9
C/C(=N\OCC(=O)N/N=C/c1ccc(C)cc1O)c1cccs1	i	-10.8	-1.6	0.7	63.8*	101.5
Nc1ccc2cc3ccccc3cc2c1	+	-20.4	3.3	55.1	-11.6	104.2
O=S(=O)(Nc1nc2ccccc2nc1Nc1ccc2c(c1)OCCO2)c1cccs1	i	-28.6	0.3	47.8*	-7.9	98.0
CO/N=C(/COc1ccc(F)cc1)c1ccc(OC)cc1	i	-0.4	-7.8	-0.4	-6.4	71.9*
Cc1ccc(S(=O)(=O)N(CC(=O)N=Nc2c(O)[nH]c3ccccc23)c2cccc(C)c2)cc1	i	3.7	1.2	4.3	-4.8	84.8*
CC(=O)OCCCNc1cc(Sc2ccc(Cl)cc2)c2nonc2c1[N+](=O)[O-]	?	-13.7	63.8*	2.9	-8.0	100.5
COc1ccccc1Cc1c(-c2cccc(Br)c2)nc2ccc(Br)cn12	i	13.7	-3.6	20.0	-0.8	.
O=C(/C=C/c1ccccc1)c1c[nH]c2ccccc12	i	0.4	-2.1	1.3	-14.3	63.8*
COC(=O)Cn1c(=NC(=O)c2nc3ccccc3s2)sc2cc(S(N)(=O)=O)ccc21	i	-8.8	-0.5	-0.1	1.1	99.9
CN1CCN(C(=O)C2CCCN(S(=O)(=O)c3ccc(Cl)cc3)C2)CC1 (centres undefined)	i	0.1	0.0	3.4	1.8	99.2
CCc1ccc(NC(=O)C(=O)NCc2ccccn2)cc1	i	3.2	-2.5	1.4	-4.6	104.7
Cc1ccc(CNC(=O)CSc2nc(=O)n3cccc(C)c3n2)cc1	i	-0.2	2.3	-2.7	5.6	108.7
CC(C)(C)c1ccc(CN2N=Nc3ccccc3S2(=O)=O)cc1	?	1.0	96.8*	-0.5	-14.6	.
CCCCCCCN1CCC(=O)N([C@H](CO)Cc2ccccc2)CC1	i	3.0	3.6	-0.6	-10.6	104.6
Cc1cc(C(C)(C)C)cc(C)c1C[n+]1ccc2ccccc2c1	+	0.6	-5.7	-2.1	-15.7	235.0
COc1ccc(C2c3[nH]c4ccccc4c3C[C@H]3C(=O)N(c4ccccc4C(=O)N4CCC[C@H]4C(=O)O)C(=O)N23)cc1 (some centres undefined)	i	-47.0	-5.7	-3.0	2.1	104.4
O=C(CSc1ccc(Br)cc1)NCC(c1ccco1)N1CCCCC1 (centres undefined)	i	-3.5	-2.5	2.0	-4.9	107.0
O=C(COC(=O)c1cc(Br)ccc1O)Nc1cccnc1Cl	i	2.0	1.2	-0.7	3.9	105.6
CCN1CCN(CCCNC(=O)c2cc3c(=O)oc4ccc(C)cc4c3s2)CC1	i	-1.9	-0.5	2.0	6.2	106.4
O=C(N/N=C\c1cccc([N+](=O)[O-])c1O)C1COc2ccccc2O1 (centres undefined)	i	-0.9	6.4	-1.2	45.5	30.7*
CC(=O)c1ccc(-c2cnc3c(NC=O)cc(-c4cccc(C(=O)N(C)C)c4)cn23)cc1	i	-13.6	-4.8	2.5	75.9*	.
CN1C(=O)NC(c2ccccc2[N+](=O)[O-])C2=C1CCCC2=O (centres undefined)	+	-23.6	2.6	-75.1	13.1	227.4
O=C(Nc1cccc(C(=O)O)c1)/C(=C\c1ccc2c(c1)OCO2)NC(=O)c1ccccc1Br	i	1.3	1.7	-0.6	3.7	102.9
NS(=O)(=O)c1ccc2nc(NC(=O)c3ccc4ncsc4c3)sc2c1	i	-23.6	-4.2	2.9	7.4	.
